# An excerpt weighted towards active compounds, which were near 9.6% of everything screened.
# bCat KO growth: beta-catenin-lacking colon tumor cell growth suppression. HCT116 beta-catenin knockout viability, CellTiter-Glo, 60 h; stronger effect = lower value. viability, % at 10 µM. 1.5% of 140,000 active;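 active means viability at or under a set limit, the compound median less 4 SD, cut at about 6% in these data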;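 further: 0% = Hyamine 1622 control at 20 µM and 100% = untreated cell control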
# PMI act: phosphomannose isomerase (human) activation; purified human PMI, coupled resazurin fluorescence, 20 min; stronger effect = higher value; 1 = vehicle control, 0 substrate-free wells; activation factor at 20 µM; 0.005% of 190,000 active;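 active means activation factor of 2 or more at 20 µM, relative to plate controls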
# Target sequence (P34949 whole entry, looked up): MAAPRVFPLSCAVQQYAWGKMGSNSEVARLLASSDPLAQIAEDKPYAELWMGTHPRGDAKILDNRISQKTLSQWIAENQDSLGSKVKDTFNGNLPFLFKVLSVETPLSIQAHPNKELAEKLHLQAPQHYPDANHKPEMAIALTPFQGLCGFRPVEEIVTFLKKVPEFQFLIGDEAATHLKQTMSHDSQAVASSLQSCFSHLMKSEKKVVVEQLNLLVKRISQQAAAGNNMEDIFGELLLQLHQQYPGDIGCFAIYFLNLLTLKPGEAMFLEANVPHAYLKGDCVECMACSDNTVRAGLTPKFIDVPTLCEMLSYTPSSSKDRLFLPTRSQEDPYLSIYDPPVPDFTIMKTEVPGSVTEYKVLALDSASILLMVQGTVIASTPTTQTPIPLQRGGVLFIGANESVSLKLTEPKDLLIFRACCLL
# HCT116 PTEN-null: suppresses growth of cells with PTEN deletion | 1.2% of 140,000 active | HCT116 PTEN-null viability, CellTiter-Glo, 60 h; stronger effect = lower value | AID 827 | viability, % at 10 µM;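 active means viability at or below a set limit, 4 SD under the median of all tested compounds, cut at about 3.7% in these data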;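 further: PTEN knockout HCT116 line with beta catenin targeted HCT116 as companion control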
# PMI act satM6P: increases human PMI activity with near-saturating mannose 6-phosphate | activation factor at 20 µM | P34949 | AID 1216 | coupled PMI enzyme assay, resazurin fluorescence, 20 min; stronger effect = higher value; 1 = untreated enzyme, 0 = substrate-free blank | 0.34% of 190,000 active;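 active means activation factor of 2 or more at 20 µM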
#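 Test system: human PMI in coupled enzyme assay; Input: PMI at 15 ng/mL final; Medium: HEPES buffer, pH 7.4; Schedule: 20 min incubation at room temperature; Technique: resorufin fluorescence at Ex 544/Em 590 nm; Compound: 20 µM single dose; Probe or stimulus: Near-saturating mannose-6-phosphate, 1.0 mM.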
# L major viab: Leishmania major promastigote growth inhibition. Leishmania major promastigotes, resazurin fluorescence viability. 9% of 200,000 active. AID 1063. inhibition, % at 10 µM; in the data active means inhibition above about 50%;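 further: promastigotes grown with compound for 44 hours at 28 °C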
# * hit, by the source's call; . = not tested or not shown.
SMILES,bCat KO growth,PMI act,HCT116 PTEN-null,PMI act satM6P,L major viab
CCC(=O)Nc1sc2c(c1C#N)CCCCC2,88.2,0.9,81.3,1,-3.4
CC(NC(=O)C12CC3CC(CC(C3)C1)C2)C(=O)N/N=C/C1=C(N2CCOCC2)C(=C\c2ccccc2)/CC1 (stereo not drawn),64.7,0.7,61.7,0.9,100.3*
O=C(CCCC(=O)N(c1ccc2c(c1)OCCO2)C(C(=O)NC1CCCCC1)c1ccc(Cl)cc1)Nc1ccccn1 (stereo not drawn),57.1,0.9,75.1,0.9,58.2*
CC(C)(C)C(=O)Cn1c(=N)n(Cc2ccccc2)c2ccccc21,83.1,1.1,79.1,1,57.7*
CCCC1CCC(c2nc(-c3cccnc3)no2)CC1 (stereo not drawn),98.2,1,98.0,1,-4.4
Cc1ccc2oc(-c3cccc(NC(=S)NC(=O)c4cccs4)c3)nc2c1,96.6,0.9,90.5,1,-2.3
O=C(OC1CCCCC1)c1ccc(NC(=O)c2ccco2)cc1,67.5,0.9,64.4,0.9,75.2*
CN(C)S(=O)(=O)c1cccc(C(=O)Nc2ccc(S(=O)(=O)N3CCCC3)cc2)c1,.,1,.,0.9,-0.5
O=C(NCc1ccc(Cl)cc1)c1ccc(N2CCCC2=O)cc1,.,1.1,.,1.1,21.1
Cc1cc(NCCN2CCOCC2)n2ncc(-c3ccc(Cl)cc3)c2n1,.,.,.,.,-2.4
O=C1c2ccccc2C(=O)N1CCc1csc(-c2cccc(F)c2)n1,96.5,0.8,87.5,0.8,-0.3
N#Cc1ccc(-c2ccc(F)cc2)nc1Oc1ccc(Cl)c(Cl)c1,2.0*,1,1.7*,1,-11.7
Cc1ccc2nc(N(CCCN(C)C)C(=O)c3ccc4c(c3)CCCC4)sc2c1,3.4*,0.9,1.0*,1,98.7*
COc1ccc(C(=O)NCC(=O)NCC(=O)OCC(=O)C(C)(C)C)cc1,94.9,1,98.6,0.9,-8.0
COc1ccc(C2C(C#N)=C(N)Nc3nc4ccccc4n32)cc1 (stereo not drawn),94.6,1,95.5,1,64.7*
Cc1ncc(CN2CCN(CCc3ccccc3)C(CCO)C2)s1 (stereo not drawn),.,0.9,.,0.9,63.5*
Nc1ccccc1Oc1c(F)c(F)c(Oc2ccccc2N)c(F)c1F,.,0.8,.,0.8,-2.9
O=C(Nc1ccc(O)c(-c2nc3ccccc3o2)c1)C1(c2ccc(Br)cc2)CCCC1,68.3,1,63.1,1,-2.2
O=C(N/N=C/c1ccc[nH]1)c1ccc(Cl)cc1,90.2,1.4,98.0,1,-5.5
COc1ccc(CCN2C(=O)CC(N3CCOCC3)C2=O)cc1 (stereo not drawn),91.6,1,100.8,1,-1.9
CN(C)c1nc(N/N=C/c2ccccc2O)nc(Nc2ccc(F)cc2)n1,.,1.1,.,1.1,83.7*
O=C(CCN1CCOCC1)c1ccc(Cl)cc1,.,0.7,.,0.7,71.7*
O=C(Nc1ccc(N2CCCCCC2)cc1)c1ccccc1Cl,.,0.8,.,0.7,57.1*
O=C(CCN1CCOCC1)c1ccc(Br)cc1,.,0.4,.,0.4,33.1
O=C(c1ccc(Cl)nc1)N1CCN(C/C=C/c2ccccc2)CC1,.,1,.,0.9,2.4
SMILES,bCat KO growth,PMI act,HCT116 PTEN-null,PMI act satM6P,L major viab
CCC1(c2ccccc2)NC(=O)N(Cc2ccc(C(=O)OC)cc2)C1=O (stereo not drawn),84.3,1,83.8,1.1,-5.4
CCOc1nc(Nc2ccc(OC)cc2)nc(OCC)n1,106.3,1,108.1,1,36.2
C/C(=N\Nc1cccc2cccnc12)c1ccccn1,.,1.6,.,1.4,51.3*
CN(c1ccccc1)S(=O)(=O)c1ccc(Cl)c(C(=O)Nc2nn[nH]n2)c1,.,1.2,.,1.1,-0.9
CCOC(=O)C1=C(Nc2ccccc2)CC(C)(O)C(C(=O)OCC)C1c1ccc(Br)cc1 (stereo not drawn),69.8,0.9,69.7,1,92.4*
CC1CCN(c2ccc(/C=C(\C#N)c3nn(-c4ccccc4)c(N)c3C#N)cc2[N+](=O)[O-])CC1,72.3,0.8,76.0,0.9,95.2*
CN(c1ccccc1)S(=O)(=O)c1ccc(C(=O)Nc2nnc(C3CC3)o2)cc1,.,1.3,.,1.3,98.3*
COc1cc(/C=C(\C#N)C(=O)NCC2CCCO2)ccc1O (stereo not drawn),97.6,0.9,104.0,0.9,10.7
CC1CCCN(CCC(=O)Nc2ccccc2)C1 (stereo not drawn),.,1,.,1.1,-1.2
Cc1ccc(NC(=O)CN(C)S(=O)(=O)c2ccc(Br)s2)cc1F,85.4,0.9,85.2,0.9,-3.4
NC(=O)c1ccsc1NC(=O)Cc1ccc([N+](=O)[O-])cc1,.,0.8,.,0.9,19.0
O=C(c1ccc2ccccc2n1)N1CCN(c2ccccc2O)CC1,87.9,0.9,97.8,0.7,-9.7
COc1ccc(S(=O)(=O)NCC2CCCN(C(=O)CC3CCCC3)C2)cc1 (stereo not drawn),.,0.9,.,1,8.9
CCN1CCN(c2nc(S(=O)(=O)c3ccc(C)cc3)c(Cl)s2)CC1,.,0.9,.,0.9,1.1
COc1ccc(-c2noc(CSc3nnc(Cc4ccccc4)n3-c3cccc(C)c3)n2)cc1OC,86.5,0.8,73.2,0.8,53.7*
COc1ccc(CCN2C(=O)CC(N3CCN(S(=O)(=O)c4ccccc4)CC3)C2=O)cc1 (stereo not drawn),83.1,0.9,74.9,1,63.4*
O=C(Cn1cccc1C(=O)c1ccccc1)NCc1ccc2c(c1)OCO2,94.4,0.9,94.7,0.8,1.6
CCc1ccc(-c2nc(CN3CCC(C(=O)NCCN(CC)c4ccccc4)CC3)c(C)o2)cc1,1.9*,1,1.7*,0.9,64.7*
NC(=O)NC(=O)COC(=O)/C=C/c1cccc(Br)c1,.,1,.,1,4.5
CCOc1ccc(-c2nnc(SCc3nnc(-c4ccccc4)o3)n2-c2ccccc2F)cc1,72.1,1,67.7,0.9,99.4*
Cc1c(C)c2cc(Cl)c(O)c(CN3CCCC(C)C3)c2oc1=O (stereo not drawn),91.5,0.8,96.9,0.8,-3.6
CCOc1cccc(C(=O)Nc2cccc(-c3nnc(-c4ccccc4)o3)c2)c1,57.5,0.9,34.4,1,20.2
O=C(NCc1ccc2c(c1)OCO2)C(=O)Nc1ccccc1,.,1,.,1,-4.0
CC(C)c1ccc(NC(=O)Cn2cccc2C2=NC(c3ccccc3)CO2)cc1 (stereo not drawn),78.0,0.9,80.5,0.9,86.8*
COc1nnc(-c2ccc(N3CCCCC3)c(NC(=O)C3CCCCC3)c2)c2ccccc12,11.3,0.8,11.8,0.9,54.3*
Cc1cc(Cl)c(S(=O)(=O)N2CCCCCC2)cc1OCC(N)=O,78.5,1,66.1,1,67.3*
CC(Oc1ncnc2ccccc12)C(=O)Nc1cccc(S(=O)(=O)N2CCOCC2)c1 (stereo not drawn),90.2,1.1,86.5,1.1,77.8*
